# In ChEMBL document CHEMBL1149705, “Synthesis and antimicrobial evaluation of new chalcones containing piperazine or 2,5-dichlorothiophene moiety” (2007):
# Tested on: Candida albicans
# Test: Antifungal activity against Candida albicans after 48 hrs by agar well diffusion technique
# Format: functional
# Conditions: not given
row,SMILES,MIC50 [mg/L]
1,O=C(/C=C/C=C/c1ccccc1)c1ccc(N2CCNCC2)cc1,90
2,COc1cc(/C=C/C(=O)c2cc(Cl)sc2Cl)cc(OC)c1OC,78
3,Cc1ccc(/C=C/C(=O)c2ccc(N3CCNCC3)cc2)cc1,8.75

# Results, then the compound that gave them:
row,MIC50 [mg/L],SMILES
1,75,O=C(/C=C/C=C/c1ccccc1)c1cc(Cl)sc1Cl
2,51.1,Cc1cccc(/C=C/C(=O)c2cc(Cl)sc2Cl)c1
3,6.89,Cc1cccc(/C=C/C(=O)c2ccc(N3CCNCC3)cc2)c1
4,6.75,O=C(/C=C/c1cccc([N+](=O)[O-])c1)c1ccc(N2CCNCC2)cc1
5,4.56,O=C(/C=C/c1ccccc1)c1ccc(N2CCNCC2)cc1

# Tested on: Nakaseomyces glabratus
# Test: Antifungal activity against Candida glabrata HO3 after 48 hrs by agar well diffusion technique
# Format: functional
# Conditions: not given
row,SMILES,MIC50 [mg/L]
1,O=C(/C=C/C=C/c1ccccc1)c1ccc(N2CCNCC2)cc1,75
2,COc1cc(/C=C/C(=O)c2cc(Cl)sc2Cl)cc(OC)c1OC,45.1
3,Cc1ccc(/C=C/C(=O)c2ccc(N3CCNCC3)cc2)cc1,7.66

# Other lines, results leading:
row,MIC50 [mg/L],SMILES
1,60,O=C(/C=C/C=C/c1ccccc1)c1cc(Cl)sc1Cl
2,65,Cc1cccc(/C=C/C(=O)c2cc(Cl)sc2Cl)c1
3,9.94,Cc1cccc(/C=C/C(=O)c2ccc(N3CCNCC3)cc2)c1
4,16.8,O=C(/C=C/c1cccc([N+](=O)[O-])c1)c1ccc(N2CCNCC2)cc1
5,7.57,O=C(/C=C/c1ccccc1)c1ccc(N2CCNCC2)cc1

# Tested on: Proteus vulgaris
# Test: Antibacterial activity against Proteus vulgaris at 250 ug/ml after 48 hrs by agar well diffusion technique
# Format: functional
# Conditions: read-out: IZ
# Procedure, shortened: (§1)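 Cup-plate agar well diffusion on nutrient agar, set for 1–1.5 h. Cups of 10 mm were bored with a sterile cork borer, and test solution was added by sterile syringe. Plates were incubated at 37 °C for 48 h. The read-out was inhibition zone diameter in mm, graded 0–6 mild, 7–13 moderate and 14–26 efficacy. Ciprofloxacin was the standard; 10% DMSO served as solvent control.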
row,SMILES,zone of inhibition at 250 µg/mL [mm]
1,O=C(O)c1cn(C2CC2)c2cc(N3CCNCC3)c(F)cc2c1=O [CIPROFLOXACIN],24
2,Cc1cccc(/C=C/C(=O)c2cc(Cl)sc2Cl)c1,6
3,O=C(/C=C/C=C/c1ccccc1)c1ccc(N2CCNCC2)cc1,8
4,O=C(/C=C/C=C/c1ccccc1)c1cc(Cl)sc1Cl,11
5,O=C(/C=C/c1cccc([N+](=O)[O-])c1)c1ccc(N2CCNCC2)cc1,18
6,COc1cc(/C=C/C(=O)c2cc(Cl)sc2Cl)cc(OC)c1OC,12
7,O=C(/C=C/c1ccccc1)c1ccc(N2CCNCC2)cc1,20
8,Cc1cccc(/C=C/C(=O)c2ccc(N3CCNCC3)cc2)c1,20
9,Cc1ccc(/C=C/C(=O)c2ccc(N3CCNCC3)cc2)cc1,14

# Tested on: Pichia kudriavzevii
# Test: Antifungal activity against Candida krusei GO3 after 48 hrs by agar well diffusion technique
# Format: functional
# Conditions: not given
row,SMILES,MIC50 [mg/L]
1,O=C(/C=C/C=C/c1ccccc1)c1ccc(N2CCNCC2)cc1,60
2,COc1cc(/C=C/C(=O)c2cc(Cl)sc2Cl)cc(OC)c1OC,40.1
3,Cc1ccc(/C=C/C(=O)c2ccc(N3CCNCC3)cc2)cc1,7.02

# Next, values leading:
row,MIC50 [mg/L],SMILES
1,55.6,O=C(/C=C/C=C/c1ccccc1)c1cc(Cl)sc1Cl
2,42.3,Cc1cccc(/C=C/C(=O)c2cc(Cl)sc2Cl)c1
3,5.69,Cc1cccc(/C=C/C(=O)c2ccc(N3CCNCC3)cc2)c1
4,18.6,O=C(/C=C/c1cccc([N+](=O)[O-])c1)c1ccc(N2CCNCC2)cc1
5,5.38,O=C(/C=C/c1ccccc1)c1ccc(N2CCNCC2)cc1

# Tested on: Staphylococcus aureus
# Test: Antibacterial activity against Staphylococcus aureus 209p at 250 ug/ml after 48 hrs by agar well diffusion technique
# Format: functional
# Conditions: read-out: IZ
# Procedure, shortened: as §1
row,SMILES,zone of inhibition at 250 µg/mL [mm]
1,O=C(O)c1cn(C2CC2)c2cc(N3CCNCC3)c(F)cc2c1=O [CIPROFLOXACIN],22
2,Cc1cccc(/C=C/C(=O)c2cc(Cl)sc2Cl)c1,11
3,O=C(/C=C/C=C/c1ccccc1)c1ccc(N2CCNCC2)cc1,10
4,O=C(/C=C/C=C/c1ccccc1)c1cc(Cl)sc1Cl,9
5,O=C(/C=C/c1cccc([N+](=O)[O-])c1)c1ccc(N2CCNCC2)cc1,24
6,COc1cc(/C=C/C(=O)c2cc(Cl)sc2Cl)cc(OC)c1OC,12
7,O=C(/C=C/c1ccccc1)c1ccc(N2CCNCC2)cc1,22
8,Cc1cccc(/C=C/C(=O)c2ccc(N3CCNCC3)cc2)c1,24
9,Cc1ccc(/C=C/C(=O)c2ccc(N3CCNCC3)cc2)cc1,16

# Tested on: Nakaseomyces glabratus
# Test: Antifungal activity against Candida glabrata HO3 at 250 ug/ml after 48 hrs by agar well diffusion technique
# Format: functional
# Conditions: read-out: IZ
row,SMILES,zone of inhibition at 250 µg/mL [mm]
1,Cc1cccc(/C=C/C(=O)c2cc(Cl)sc2Cl)c1,14
2,O=C(/C=C/C=C/c1ccccc1)c1ccc(N2CCNCC2)cc1,6
3,O=C(/C=C/C=C/c1ccccc1)c1cc(Cl)sc1Cl,16
4,O=C(/C=C/c1cccc([N+](=O)[O-])c1)c1ccc(N2CCNCC2)cc1,18
5,COc1cc(/C=C/C(=O)c2cc(Cl)sc2Cl)cc(OC)c1OC,20
6,O=C(/C=C/c1ccccc1)c1ccc(N2CCNCC2)cc1,24
7,Cc1cccc(/C=C/C(=O)c2ccc(N3CCNCC3)cc2)c1,22
8,Cc1ccc(/C=C/C(=O)c2ccc(N3CCNCC3)cc2)cc1,24

# Tested on: Candida albicans
# Test: Antifungal activity against Candida albicans at 250 ug/ml after 48 hrs by agar well diffusion technique
# Format: functional
# Conditions: read-out: IZ
row,SMILES,zone of inhibition at 250 µg/mL [mm]
1,Cc1cccc(/C=C/C(=O)c2cc(Cl)sc2Cl)c1,10
2,O=C(/C=C/C=C/c1ccccc1)c1ccc(N2CCNCC2)cc1,9
3,O=C(/C=C/C=C/c1ccccc1)c1cc(Cl)sc1Cl,8
4,O=C(/C=C/c1cccc([N+](=O)[O-])c1)c1ccc(N2CCNCC2)cc1,16
5,COc1cc(/C=C/C(=O)c2cc(Cl)sc2Cl)cc(OC)c1OC,6
6,O=C(/C=C/c1ccccc1)c1ccc(N2CCNCC2)cc1,24
7,Cc1cccc(/C=C/C(=O)c2ccc(N3CCNCC3)cc2)c1,16
8,Cc1ccc(/C=C/C(=O)c2ccc(N3CCNCC3)cc2)cc1,22

# Tested on: Aspergillus fumigatus
# Test: Antifungal activity against Aspergillus fumigatus at 250 ug/ml after 48 hrs by agar well diffusion technique
# Format: functional
# Conditions: read-out: IZ
# Procedure, shortened: as §1
row,SMILES,zone of inhibition at 250 µg/mL [mm]
1,O=C(O)c1cn(C2CC2)c2cc(N3CCNCC3)c(F)cc2c1=O [CIPROFLOXACIN],24
2,Cc1cccc(/C=C/C(=O)c2cc(Cl)sc2Cl)c1,20
3,O=C(/C=C/C=C/c1ccccc1)c1ccc(N2CCNCC2)cc1,14
4,O=C(/C=C/C=C/c1ccccc1)c1cc(Cl)sc1Cl,20
5,O=C(/C=C/c1cccc([N+](=O)[O-])c1)c1ccc(N2CCNCC2)cc1,20
6,COc1cc(/C=C/C(=O)c2cc(Cl)sc2Cl)cc(OC)c1OC,14
7,O=C(/C=C/c1ccccc1)c1ccc(N2CCNCC2)cc1,22
8,Cc1cccc(/C=C/C(=O)c2ccc(N3CCNCC3)cc2)c1,20
9,Cc1ccc(/C=C/C(=O)c2ccc(N3CCNCC3)cc2)cc1,18

# Tested on: Escherichia coli
# Test: Antibacterial activity against Escherichia coli ESS 2231 at 250 ug/ml after 48 hrs by agar well diffusion technique
# Format: functional
# Conditions: read-out: IZ
# Procedure, shortened: as §1
row,SMILES,zone of inhibition at 250 µg/mL [mm]
1,Cc1cccc(/C=C/C(=O)c2cc(Cl)sc2Cl)c1,20
2,O=C(/C=C/C=C/c1ccccc1)c1ccc(N2CCNCC2)cc1,16
3,O=C(/C=C/C=C/c1ccccc1)c1cc(Cl)sc1Cl,16
4,O=C(/C=C/c1cccc([N+](=O)[O-])c1)c1ccc(N2CCNCC2)cc1,26
5,COc1cc(/C=C/C(=O)c2cc(Cl)sc2Cl)cc(OC)c1OC,14
6,O=C(/C=C/c1ccccc1)c1ccc(N2CCNCC2)cc1,24
7,Cc1cccc(/C=C/C(=O)c2ccc(N3CCNCC3)cc2)c1,22
8,Cc1ccc(/C=C/C(=O)c2ccc(N3CCNCC3)cc2)cc1,14

# Tested on: Pichia kudriavzevii
# Test: Antifungal activity against Candida krusei GO3 at 250 ug/ml after 48 hrs by agar well diffusion technique
# Format: functional
# Conditions: read-out: IZ
row,SMILES,zone of inhibition at 250 µg/mL [mm]
1,Cc1cccc(/C=C/C(=O)c2cc(Cl)sc2Cl)c1,22
2,O=C(/C=C/C=C/c1ccccc1)c1ccc(N2CCNCC2)cc1,14
3,O=C(/C=C/C=C/c1ccccc1)c1cc(Cl)sc1Cl,16
4,O=C(/C=C/c1cccc([N+](=O)[O-])c1)c1ccc(N2CCNCC2)cc1,18
5,COc1cc(/C=C/C(=O)c2cc(Cl)sc2Cl)cc(OC)c1OC,22
6,O=C(/C=C/c1ccccc1)c1ccc(N2CCNCC2)cc1,24
7,Cc1cccc(/C=C/C(=O)c2ccc(N3CCNCC3)cc2)c1,24
8,Cc1ccc(/C=C/C(=O)c2ccc(N3CCNCC3)cc2)cc1,22

# Tested on: Klebsiella pneumoniae
# Test: Antibacterial activity against Klebsiella pneumoniae at 250 ug/ml after 48 hrs by agar well diffusion technique
# Format: functional
# Conditions: read-out: IZ
# Procedure, shortened: as §1
row,SMILES,zone of inhibition at 250 µg/mL [mm]
1,O=C(O)c1cn(C2CC2)c2cc(N3CCNCC3)c(F)cc2c1=O [CIPROFLOXACIN],24
2,Cc1cccc(/C=C/C(=O)c2cc(Cl)sc2Cl)c1,10
3,O=C(/C=C/C=C/c1ccccc1)c1ccc(N2CCNCC2)cc1,5
4,O=C(/C=C/C=C/c1ccccc1)c1cc(Cl)sc1Cl,7
5,O=C(/C=C/c1cccc([N+](=O)[O-])c1)c1ccc(N2CCNCC2)cc1,14
6,COc1cc(/C=C/C(=O)c2cc(Cl)sc2Cl)cc(OC)c1OC,6
7,O=C(/C=C/c1ccccc1)c1ccc(N2CCNCC2)cc1,18
8,Cc1cccc(/C=C/C(=O)c2ccc(N3CCNCC3)cc2)c1,16
9,Cc1ccc(/C=C/C(=O)c2ccc(N3CCNCC3)cc2)cc1,14
